Measured values of several laboratories.
Protocols differ between the studies behind these lines.
FGFR1: Fibroblast growth factor receptor 1 (FGFR1, Homo sapiens, UniProt P11362)
FGFR1 V561M: Fibroblast growth factor receptor 1 (FGFR1, Homo sapiens, UniProt P11362, V561M)

SMILES | target | assay | conditions | endpoint | value
CNCc1ccccc1-c1csc([C@H](C)Nc2nc(C)nc3cc(OC)c(OC)cc23)c1 | FGFR1 | cell-free assay, competition with immobilised ligand | 1 µM | remaining binding | 100%
CN(c1ncccc1CNc1nc(Nc2ccc3c(c2)CC(=O)N3)ncc1C(F)(F)F)S(C)(=O)=O | FGFR1 | enzyme activity, inhibitor | 1 µM | inhibition | 80.1%
Cc1c[nH]c2nccc(Oc3c(F)cc(Nc4cc(Cl)nc(N)n4)cc3F)c12 | FGFR1 | cell-free assay, competition with immobilised ligand | 0.1 µM | remaining binding | 100%
CCOC(=O)c1c(C)[nH]c(/C=C2\C(=O)Nc3ccccc32)c1C | FGFR1 | cell-free assay | 0.5 µM | remaining signal | 78.6%
C=CC(=O)Nc1cc(Nc2nccc(Nc3cc(Cl)c(F)cc3C(C)(C)O)n2)c(OC)cc1N1CC[C@@H](N(C)C)C1 | FGFR1 V561M | enzyme activity, inhibitor | 1 µM | inhibition | 1%
COc1ccc(/C=C/C(=O)c2ccc(NC3=C(Cl)C(=O)c4ccccc4C3=O)cc2)cc1O | FGFR1 | enzyme activity, inhibitor, ADP detection | 1 µM | inhibition | > 70%
C[S+]([O-])c1ccc(-c2nc(-c3ccncc3)c(-c3ccc(F)cc3)[nH]2)cc1 (stereo not shown) | FGFR1 | cell-free assay | 0.5 µM | remaining signal | 90.7%
C/C=C/C(=O)NCc1ccc(-n2nc3c(=O)[nH]nc(N)c3c2-c2oc3ccc(C)cc3c2C)cc1 | FGFR1 | enzyme activity, inhibitor, ELISA | 10 nM | inhibition | 11.1%
CNC(=O)c1cc(Oc2ccc(NC(=O)Nc3ccc(Cl)c(C(F)(F)F)c3)cc2)ccn1 | FGFR1 V561M | cell-free assay | 0.3 µM | inhibition | 26%
CC/C(=N\NC(=O)NCc1cccc(O)c1)c1ccc(O)c(C)c1O | FGFR1 V561M | enzyme activity, inhibitor | 0.1 µM | inhibition | 10.8%
CS(=O)(=O)c1cc(C2(NC(=O)c3cncc4c3cnn4-c3ccc(F)cc3)CC2)ccn1 | FGFR1 | cell-free assay, competition with immobilised ligand | 1 µM | remaining binding | 95%
O=C1Nc2ccc(Cl)cc2C1=Cc1cc(Cl)c(O)c(Cl)c1 | FGFR1 | cell-free assay | 0.5 µM | remaining signal | 90.8%
CNc1cccc2cc(C(=O)Nc3ccc(C(=O)O)cc3)c(=O)[nH]c12 | FGFR1 | enzyme activity, inhibitor | 10 µM | inhibition | 9.9%
Cn1nc(C(F)(F)F)cc1-c1cnc(N2CCc3cc(S(=O)(=O)Nc4c(F)cc(Cl)cc4F)cc(N4CCCC4=O)c32)nc1 | FGFR1 | cell-free assay, competition with immobilised ligand | 1 µM | remaining binding | 99%
Cc1ccc(C(=O)NCc2ccsc2)cc1C#Cc1cn(C(C)C)c2ncnc(N)c12 | FGFR1 | enzyme activity, inhibitor | 1 µM | activity vs control | 33%
CC(=O)N1CCC(c2ccc(C(=O)NC3=NCCN3)cc2C(F)(F)F)CC1 | FGFR1 | cell-free assay, competition with immobilised ligand | 1 µM | remaining binding | 100%
Cc1cc(NC(=O)c2cccc3cc(-c4cccc5[nH]nc(N)c45)ccc23)ccc1F | FGFR1 | enzyme activity, inhibitor | 0.1 µM | activity vs control | 95%
Cc1noc([C@H]2C[C@@H](c3ccc(C(F)(F)F)cc3)CN(C(=O)N3CCS(=O)(=O)C3)C2)n1 | FGFR1 | cell-free assay, competition with immobilised ligand | 1 µM | remaining binding | 100%
COc1cc2ncnc(Nc3ccc(F)c(Cl)c3)c2cc1OCCCN1CCOCC1 | FGFR1 | cell-free assay | 0.5 µM | remaining signal | 96.4%
